{
  "source": "paper PMC10925246",
  "about": "(bioRxiv, 2024)",
  "key": {"P. aeruginosa PA14 [1]": {"system": "P. aeruginosa PA14", "assay_type": "cell-based, Pseudomonas aeruginosa", "settings": "for minimum inhibitory concentration (MIC): PA14, CFU assay"}, "FeoB": {"system": "FeoB", "assay_type": "binding, P. aeruginosa PAO1", "settings": "overnight 4°C, 0.15 M NaCl; eluted with 0.5 and 1 M KCl, not 0.3 M KCl; n = 3 experiments", "how_it_was_run": "(§1)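 Cys-extended test peptide (2 mg) was coupled to SulfoLink resin in 50 mM Tris pH 8.5, 5 mM EDTA, 3 h room temperature. His-tagged transporter was Ni-Sepharose purified (4 h, 4°C; imidazole elution) and applied to the column; the flowthrough was collected. Columns were washed with 10 mM HEPES, 0.05% dodecyl-maltoside, 0.15 M KCl, then step-eluted with 0.3, 0.5, 1.0 M KCl. Unboiled fractions went to 4–20% SDS-PAGE and anti-His (1 µg/ml, overnight 4°C) western with IRDye secondary.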"}, "PotH": {"molecular_target": "T1, PotH (Escherichia coli, UniProt P31135)", "T1 sequence (P31135 1-317)": "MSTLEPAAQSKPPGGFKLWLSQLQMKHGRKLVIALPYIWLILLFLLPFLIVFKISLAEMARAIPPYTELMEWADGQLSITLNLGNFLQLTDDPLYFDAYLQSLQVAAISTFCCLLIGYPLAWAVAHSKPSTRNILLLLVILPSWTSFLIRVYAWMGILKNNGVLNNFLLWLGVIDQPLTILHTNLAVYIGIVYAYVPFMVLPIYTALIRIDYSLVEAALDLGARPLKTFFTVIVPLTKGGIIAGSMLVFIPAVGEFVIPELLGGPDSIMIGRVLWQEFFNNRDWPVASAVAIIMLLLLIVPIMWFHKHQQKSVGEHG", "assay_type": "binding, E. coli", "settings": "overnight 4°C, 0.15 M NaCl; eluted with 0.5 and 1 M KCl, not 0.3 M KCl; n = 3 experiments", "how_it_was_run": "as §1"}, "thrombin": {"molecular_target": "thrombin (Homo sapiens, UniProt P00734)", "experiment": "N-104 affinity column screen of human tears, thrombin western blot", "assay_type": "binding", "settings": "pooled human basal tears, 5 hours 4°C, KCl elution, anti-thrombin western blot", "how_it_was_run": "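Basal tears were collected 5 min on Schirmer strips after 0.5% proparacaine, eluted at 4°C in phosphate-buffered saline and pooled (170 µl). The pool was diluted fivefold with protease inhibitors, agarose-precleared, and split by protein between test-peptide and control-peptide columns for 5 h at 4°C. Elution was 0.3/0.5/1.0 M KCl; the 0.5 M eluate went to MS (human UniProt search). Unboiled fractions: 4–20% SDS-PAGE, polyclonal anti-thrombin 1 µg/ml overnight 4°C, LI-COR detection.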"}, "[2]": {"experiment": "Solubility of synthetic loop peptides in solvents", "assay_type": "physicochemical", "settings": "lyophilized synthetic peptide, acetylated and amidated", "how_it_was_run": "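Synthetic outer-loop peptides were N-acetylated and C-amidated, ≥95% HPLC purity, and stored lyophilized at −80°C. Each was […] as required before competition binding at 0–250 µM.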"}, "P. aeruginosa PA14 [3]": {"system": "P. aeruginosa PA14", "experiment": "Polyamine toxicity for PA14", "assay_type": "cell-based, Pseudomonas aeruginosa", "settings": "10^6 cfu/ml PA14, 30 mOsm/l, alamarBlue; n = 3 experiments"}, "[4]": {"system": "^14C-spermidine uptake by PA14", "experiment": "Polyamine transport assay", "assay_type": "cell-based, Pseudomonas aeruginosa", "settings": "10 and 25 µM, 45 min 35°C pretreatment, n = 3 experiments", "how_it_was_run": "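PA14 (0.8×10^8 cfu in 100 µl dilute phosphate saline) was pre-incubated 45 min at 35°C with or without 10 or 25 µM test peptide. Cells were then given 1 µl of 10 mM [1,4-14C]spermidine stock (0.1 mCi/ml) for 15 min at 35°C. Pellets were washed four times with phosphate-buffered saline and counted by liquid scintillation, last wash also counted. Molecules per cell were estimated from a spermidine standard curve.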"}, "[5]": {"system": "PA14 pathogenesis in C. elegans N2", "experiment": "C. elegans - PA14 liquid infection", "assay_type": "in vivo, Caenorhabditis elegans", "settings": "SYTOX Orange uptake of dead worms", "how_it_was_run": "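Young adult worms (raised from L1 on NGM with E. coli OP50 at room temperature, washed off in M9, pelleted 1200×g 2 min) were placed ~50 per well in 150 µl 90% M9/10% LB. They were incubated aerobically with an equal volume of PA14, feoB/potH/yaiW transposon mutants, or OP50, diluted to 10^7 cfu/ml and pre-treated with 50 µM test peptide for 5 h at 35°C. After 3 days, equal volume 6 µM SYTOX Orange was added; imaged next day, transmitted and 535/610 nm fluorescence.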"}, "P. aeruginosa PA14 [6]": {"system": "P. aeruginosa PA14", "experiment": "N-104 resistance assay over 30 generations", "assay_type": "cell-based, Pseudomonas aeruginosa", "settings": "through 30 generations, sub-MIC and MIC exposure; n = 2 experiments"}, "[7]": {"system": "PA14 feoB, potH and yaiW transposon mutants", "experiment": "CFU killing assay of PA14 transposon mutants", "assay_type": "cell-based, Pseudomonas aeruginosa", "settings": "10^6 cfu/ml, 30 mOsm/l; n = 3 experiments", "how_it_was_run": "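Suspensions were exposed to test peptide or left untreated ~8 h at 35°C. 2 µl were spotted on LB agar, with or without selective antibiotic, incubated overnight at 37°C and imaged; n = 3 experiments.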"}},
  "note": "Ends that are not written are not given here.",
  "data": [
    {"compound": "Ac-AQKLLKKFSLSKPWA [N-104:L115S]", "values": [
      {"measurement": "minimum inhibitory concentration (MIC)", "setting": "P. aeruginosa PA14 [1]", "result": 2, "unit": "µM"}
    ]},
    {"compound": "EDASSDSTGADPAQEAGTSKPNEE-NH2 [C-95]", "values": [
      {"measurement": "binding of His tagged FeoB to column immobilized peptide", "setting": "FeoB", "result": "Neither bound"},
      {"measurement": "binding of His tagged PotH to column immobilized peptide", "setting": "PotH", "result": "Neither bound"},
      {"measurement": "capture of thrombin from human tears by column immobilized peptide", "setting": "thrombin", "result": "None bound"}
    ]},
    {"compound": "Ac-INIGGALQP-NH2 [FeoB outer loop 1 synthetic peptide]", "values": [
      {"measurement": "solubility in water and organic solvents", "setting": "[2]", "result": "not water, DMSO, methanol, isopropanol nor acetonitrile soluble"},
      {"measurement": "solvent in which the peptide dissolved", "setting": "[2]", "result": "formic or acetic acid"}
    ]},
    {"compound": "Ac-GAFFGQGGA-NH2 [FeoB outer loop 3 synthetic peptide]", "values": [
      {"measurement": "solubility in water and organic solvents", "setting": "[2]", "result": "not water, DMSO, methanol, isopropanol nor acetonitrile soluble"},
      {"measurement": "solvent in which the peptide dissolved", "setting": "[2]", "result": "ammonia water and acetic acid"}
    ]},
    {"compound": "NCCCCNCCCN", "note": "[spermidine]", "values": [
      {"measurement": "effect of exogenous polyamine on N-104 bactericidal activity", "setting": "P. aeruginosa PA14 [1]; PA14, 5 µM N-104 plus polyamine at or below 100 µM, n = 3 experiments", "result": "inhibited N-104 bactericidal activity in a concentration-dependent manner"},
      {"measurement": "concentrations toxic for PA14", "setting": "P. aeruginosa PA14 [3]", "result": "greater than 100 µM"}
    ]},
    {"compound": "Ac-AKAGKGMHGGVPGG-NH2 [N-80/C-25]", "values": [
      {"measurement": "effect on ^14C-spermidine uptake", "setting": "[4]", "result": "almost similar inhibitory effect"}
    ]},
    {"compound": "Ac-AQKLLKKFSLLKPWA [N-104]", "values": [
      {"measurement": "dependence of PA14 killing efficacy on osmolarity", "setting": "P. aeruginosa PA14 [1]; two osmolalities (30 and 300 mOsm/l)", "result": "efficacy diminishes as osmolarity increases"},
      {"measurement": "effect of peptide alone on C. elegans", "setting": "[5]", "result": "no apparent effect"},
      {"measurement": "development of resistance of PA14", "setting": "P. aeruginosa PA14 [6]", "result": "No stable resistance"},
      {"measurement": "killing of PA14 transposon mutant lacking YaiW", "setting": "[7]", "result": "partially resistant"},
      {"measurement": "binding of His tagged FeoB to column immobilized peptide", "setting": "FeoB", "result": "high affinity ligation"},
      {"measurement": "binding of His tagged PotH to column immobilized peptide", "setting": "PotH", "result": "high affinity ligation"},
      {"measurement": "capture of thrombin from human tears by column immobilized peptide", "setting": "thrombin", "result": "binds"}
    ]},
    {"compound": "Ac-AQKLLKKFSSLKPWA [N-104:L114S]", "values": [
      {"measurement": "minimum inhibitory concentration (MIC)", "setting": "P. aeruginosa PA14 [1]", "result": 2, "unit": "µM"}
    ]}
  ]
}
